# From ChEMBL document CHEMBL1932986, “Synthesis and in vitro antimycobacterial activity of compounds derived from (R)- and (S)-2-amino-1-butanol - The crucial role of the configuration” (Eur J Med Chem, 2012)
# Activity calls are given as the source filed them. The rule behind the calls is not given here.
# Columns and labels:
# Bacillus subtilis [1] = assay: Antibacterial activity against Bacillus subtilis ATCC 6633 assessed as concentration required to produce >11 mm of zone of inhibition after 24 hrs by agar diffusion test; type: functional
# In short: (§1)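 Agar diffusion: wells in agar filled with […] DMSO solution of compound at various concentrations; diameter of clear zone around application point measured. Bacteria grown 24 h at 37 °C on nutrient agar. Compounds first screened at 50 mg/ml; those active then tested at lower concentrations. Bracketed value = lowest concentration (mg/ml) giving zone >11 mm, reported only if activity retained at ≤1.25 mg/ml.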
# Acinetobacter johnsonii [2] = assay: Antibacterial activity against Acinetobacter johnsonii ATCC 17909 at 2 mg/ml after 24 hrs by agar diffusion test; type: functional; in short: as §1
# Saccharomyces cerevisiae [3] = assay: Antifungal activity against Saccharomyces cerevisiae ATCC 9763 assessed as concentration required to produce >11 mm of zone of inhibition after 72 hrs by agar diffusion test; type: functional
# In short: (§2)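 Agar diffusion: yeasts grown on yeast peptone dextrose agar and fungi on potato dextrose agar. Wells are filled with […] of compound solution in DMSO at various concentrations, and the clear-zone diameter is measured. Bracketed values give the lowest concentration (mg/ml) that produces a zone >11 mm. A first screen is run at 50 mg/ml.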
# Priestia megaterium [4] = assay: Antibacterial activity against Bacillus megaterium NRRL 1353895 at 50 mg/ml after 24 hrs by agar diffusion test; type: functional; details: NRRL 1353895, 24 h, read-out: DIZ; in short: as §1
# Micrococcus luteus [5] = assay: Antibacterial activity against Sarcina lutea ATCC 9341 at 2 mg/ml after 24 hrs by agar diffusion test; type: functional, organism-based; in short: as §1
# Escherichia coli [6] = assay: Antibacterial activity against Escherichia coli ATCC 8739 at 50 mg/ml after 24 hrs by agar diffusion test; type: functional; details: ATCC 8739, 24 h, read-out: DIZ; in short: as §1
# Priestia megaterium [7] = assay: Antibacterial activity against Bacillus megaterium NRRL 1353895 at 2 mg/ml after 24 hrs by agar diffusion test; type: functional, organism-based; in short: as §1
# Penicillium chrysogenum [8] = assay: Antifungal activity against Penicillium chrysogenum CECT 2802 assessed as concentration required to produce >11 mm of zone of inhibition after 72 hrs by agar diffusion test; type: functional; in short: as §2
# Penicillium chrysogenum [9] = assay: Antifungal activity against Penicillium chrysogenum CECT 2802 at 2 mg/ml after 72 hrs by agar diffusion test; type: functional, organism-based; in short: as §2
# Micrococcus luteus [10] = assay: Antibacterial activity against Sarcina lutea ATCC 9341 assessed as concentration required to produce >11 mm of zone of inhibition after 24 hrs by agar diffusion test; type: functional; in short: as §1
# Acinetobacter johnsonii [11] = assay: Antibacterial activity against Acinetobacter johnsonii ATCC 17909 assessed as concentration required to produce >11 mm of zone of inhibition after 24 hrs by agar diffusion test; type: functional; in short: as §1
# Bacillus subtilis [12] = assay: Antibacterial activity against Bacillus subtilis ATCC 6633 at 2 mg/ml after 24 hrs by agar diffusion test; type: functional, organism-based; in short: as §1
# Staphylococcus aureus [13] = assay: Antibacterial activity against Staphylococcus aureus NRRL B 313 at 50 mg/ml after 24 hrs by agar diffusion test; type: functional; details: NRRL B 313, 24 h, read-out: DIZ
# In short: (§3)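 Agar diffusion: bacteria grown 24 h at 37 °C on nutrient agar. Wells in the agar are filled with […] of compound solution in DMSO at various concentrations. The diameter of the clear zone around the application point is measured. Bracketed values give the lowest concentration (mg/ml) that produces a zone >11 mm. A first screen is run at 50 mg/ml.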
# Saccharomyces cerevisiae [14] = assay: Antifungal activity against Saccharomyces cerevisiae ATCC 9763 at 2 mg/ml after 72 hrs by agar diffusion test; type: functional, organism-based; in short: as §2
# Bacillus cereus [15] = assay: Antibacterial activity against Bacillus cereus ATCC 11778 at 2 mg/ml after 24 hrs by agar diffusion test; type: functional, organism-based; in short: as §1
# Bacillus [16] = assay: Antibacterial activity against Bacillus idosus B 241 at 50 mg/ml after 24 hrs by agar diffusion test; type: functional; details: B 241, 24 h, read-out: DIZ; in short: as §1
# [17] = test system: Mycobacterium tuberculosis; assay: Antimycobacterial activity against Mycobacterium tuberculosis H37Rv after 45 days; type: functional
# In short: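 Canetti proportion method. Compound in DMSO is added to Löwenstein–Jensen egg medium before coagulation (30 min, 85 °C), tested at three levels plus a lower one where needed. Tubes are inoculated with H37Rv at 10⁵ cells/ml and incubated 45 days at 37 °C. Colony counts versus drug-free control give percentage inhibition.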
# Penicillium chrysogenum [18] = assay: Antifungal activity against Penicillium chrysogenum CECT 2802 at 50 mg/ml after 72 hrs by agar diffusion test; type: functional; details: CECT 2802, 72 h, read-out: DIZ; in short: as §2
# Priestia megaterium [19] = assay: Antibacterial activity against Bacillus megaterium NRRL 1353895 assessed as concentration required to produce >11 mm of zone of inhibition after 24 hrs by agar diffusion test; type: functional; in short: as §1
# Bacillus [20] = assay: Antibacterial activity against Bacillus idosus B 241 at 2 mg/ml after 24 hrs by agar diffusion test; type: functional, organism-based; in short: as §1
# Bacillus mycoides [21] = assay: Antibacterial activity against Bacillus mycoides DSMZ 274 assessed as concentration required to produce >11 mm of zone of inhibition after 24 hrs by agar diffusion test; type: functional; in short: as §1
# Bacillus [22] = assay: Antibacterial activity against Bacillus idosus B 241 assessed as concentration required to produce >11 mm of zone of inhibition after 24 hrs by agar diffusion test; type: functional; in short: as §1
# Acinetobacter johnsonii [23] = assay: Antibacterial activity against Acinetobacter johnsonii ATCC 17909 at 50 mg/ml after 24 hrs by agar diffusion test; type: functional; details: ATCC 17909, 24 h, read-out: DIZ; in short: as §1
# Staphylococcus aureus [24] = assay: Antibacterial activity against Staphylococcus aureus NRRL B 313 assessed as concentration required to produce >11 mm of zone of inhibition after 24 hrs by agar diffusion test; type: functional; in short: as §3
# Bacillus mycoides [25] = assay: Antibacterial activity against Bacillus mycoides DSMZ 274 at 50 mg/ml after 24 hrs by agar diffusion test; type: functional; details: DSMZ 274, 24 h, read-out: DIZ; in short: as §1
# Candida tropicalis [26] = assay: Antifungal activity against Candida tropicalis ATCC 20336 at 2 mg/ml after 72 hrs by agar diffusion test; type: functional, organism-based; in short: as §2
# Bacillus mycoides [27] = assay: Antibacterial activity against Bacillus mycoides DSMZ 274 at 2 mg/ml after 24 hrs by agar diffusion test; type: functional, organism-based; in short: as §1
# Micrococcus luteus [28] = assay: Antibacterial activity against Micrococcus luteus ATCC 9631 at 2 mg/ml after 24 hrs by agar diffusion test; type: functional, organism-based; in short: as §1
# Bacillus cereus [29] = assay: Antibacterial activity against Bacillus cereus ATCC 11778 at 50 mg/ml after 24 hrs by agar diffusion test; type: functional; details: ATCC 11778, 24 h, read-out: DIZ; in short: as §1
# Bacillus subtilis [30] = assay: Antibacterial activity against Bacillus subtilis ATCC 6633 at 50 mg/ml after 24 hrs by agar diffusion test; type: functional; details: ATCC 6633, 24 h, read-out: DIZ; in short: as §1
# Escherichia coli [31] = assay: Antibacterial activity against Escherichia coli ATCC 8739 at 2 mg/ml after 24 hrs by agar diffusion test; type: functional, organism-based; in short: as §1
# Micrococcus luteus [32] = assay: Antibacterial activity against Micrococcus luteus ATCC 9631 assessed as concentration required to produce >11 mm of zone of inhibition after 24 hrs by agar diffusion test; type: functional; in short: as §1
# Bacillus cereus [33] = assay: Antibacterial activity against Bacillus cereus ATCC 11778 assessed as concentration required to produce >11 mm of zone of inhibition after 24 hrs by agar diffusion test; type: functional; in short: as §1
# Candida tropicalis [34] = assay: Antifungal activity against Candida tropicalis ATCC 20336 assessed as concentration required to produce >11 mm of zone of inhibition after 72 hrs by agar diffusion test; type: functional; in short: as §2
# Candida tropicalis [35] = assay: Antifungal activity against Candida tropicalis ATCC 20336 at 50 mg/ml after 72 hrs by agar diffusion test; type: functional; details: ATCC 20336, 72 h, read-out: DIZ; in short: as §2
# Micrococcus luteus [36] = assay: Antibacterial activity against Sarcina lutea ATCC 9341 at 50 mg/ml after 24 hrs by agar diffusion test; type: functional; details: ATCC 9341, 24 h, read-out: DIZ; in short: as §3
# Staphylococcus aureus [37] = assay: Antibacterial activity against Staphylococcus aureus NRRL B 313 at 2 mg/ml after 24 hrs by agar diffusion test; type: functional, organism-based; in short: as §3
# Micrococcus luteus [38] = assay: Antibacterial activity against Micrococcus luteus ATCC 9631 at 50 mg/ml after 24 hrs by agar diffusion test; type: functional; details: ATCC 9631, 24 h, read-out: DIZ; in short: as §1
# Saccharomyces cerevisiae [39] = assay: Antifungal activity against Saccharomyces cerevisiae ATCC 9763 at 50 mg/ml after 72 hrs by agar diffusion test; type: functional; details: ATCC 9763, 72 h, read-out: DIZ; in short: as §2
structure (smiles),measurement,setting,value
CC[C@H](CO)NCc1c2ccccc2cc2ccccc12,Activity,Bacillus subtilis [1],0.3 mg/mL
same,diameter of the inhibition zone (DIZ),Acinetobacter johnsonii [2],inactive
same,Activity,Saccharomyces cerevisiae [3],0.0125 mg/mL
same,zone of inhibition at 50000 µg/mL,Priestia megaterium [4],20 mm
same,diameter of the inhibition zone (DIZ),Micrococcus luteus [5],inactive
same,zone of inhibition at 50000 µg/mL,Escherichia coli [6],12 mm
same,diameter of the inhibition zone (DIZ),Priestia megaterium [7],inactive
same,Activity,Penicillium chrysogenum [8],0.06 mg/mL
same,diameter of the inhibition zone (DIZ),Penicillium chrysogenum [9],inactive
same,Activity,Micrococcus luteus [10],0.3 mg/mL
same,Activity,Acinetobacter johnsonii [11],0.6 mg/mL
same,diameter of the inhibition zone (DIZ),Bacillus subtilis [12],inactive
same,zone of inhibition at 50000 µg/mL,Staphylococcus aureus [13],19 mm
same,diameter of the inhibition zone (DIZ),Saccharomyces cerevisiae [14],inactive
same,diameter of the inhibition zone (DIZ),Bacillus cereus [15],inactive
same,zone of inhibition at 50000 µg/mL,Bacillus [16],19 mm
same,MIC,[17],17.9 µM
same,zone of inhibition at 50000 µg/mL,Penicillium chrysogenum [18],16 mm
same,Activity,Priestia megaterium [19],0.6 mg/mL
same,diameter of the inhibition zone (DIZ),Bacillus [20],inactive
same,Activity,Bacillus mycoides [21],0.6 mg/mL
same,Activity,Bacillus [22],1.25 mg/mL
same,zone of inhibition at 50000 µg/mL,Acinetobacter johnsonii [23],17 mm
same,Activity,Staphylococcus aureus [24],0.03 mg/mL
same,zone of inhibition at 50000 µg/mL,Bacillus mycoides [25],20 mm
same,diameter of the inhibition zone (DIZ),Candida tropicalis [26],inactive
same,diameter of the inhibition zone (DIZ),Bacillus mycoides [27],inactive
same,diameter of the inhibition zone (DIZ),Micrococcus luteus [28],inactive
same,zone of inhibition at 50000 µg/mL,Bacillus cereus [29],19 mm
same,zone of inhibition at 50000 µg/mL,Bacillus subtilis [30],18 mm
same,diameter of the inhibition zone (DIZ),Escherichia coli [31],inactive
same,Activity,Micrococcus luteus [32],0.3 mg/mL
same,Activity,Bacillus cereus [33],0.3 mg/mL
same,Activity,Candida tropicalis [34],0.0125 mg/mL
same,zone of inhibition at 50000 µg/mL,Candida tropicalis [35],31 mm
same,zone of inhibition at 50000 µg/mL,Micrococcus luteus [36],18 mm
same,diameter of the inhibition zone (DIZ),Staphylococcus aureus [37],inactive
same,zone of inhibition at 50000 µg/mL,Micrococcus luteus [38],19 mm
same,zone of inhibition at 50000 µg/mL,Saccharomyces cerevisiae [39],32 mm
